According to ChEMBL document CHEMBL5316375, “Discovery of Novel, Selective Prostaglandin EP4 Receptor Antagonists with Efficacy in Cancer Models” (ACS Med Chem Lett, 2023):
One block for each compound: values may come before it.

How the values were obtained:
[1] = molecular target: T1, Prostaglandin E2 receptor EP2 subtype (Homo sapiens, UniProt P43116); experiment: Displacement of [3H]-PGE2 from EP2 receptor membrane (unknown origin) measured after 2 hrs by Microscint-O scintillation counting analysis; assay type: cell membranes
[2] = molecular target: T2, Prostaglandin E2 receptor EP1 subtype (Homo sapiens, UniProt P34995); experiment: Displacement of [3H]-PGE2 from EP1 receptor membrane (unknown origin) measured after 2 hrs by Microscint-O scintillation counting analysis; assay type: cell membranes
T2 sequence (P34995 whole entry): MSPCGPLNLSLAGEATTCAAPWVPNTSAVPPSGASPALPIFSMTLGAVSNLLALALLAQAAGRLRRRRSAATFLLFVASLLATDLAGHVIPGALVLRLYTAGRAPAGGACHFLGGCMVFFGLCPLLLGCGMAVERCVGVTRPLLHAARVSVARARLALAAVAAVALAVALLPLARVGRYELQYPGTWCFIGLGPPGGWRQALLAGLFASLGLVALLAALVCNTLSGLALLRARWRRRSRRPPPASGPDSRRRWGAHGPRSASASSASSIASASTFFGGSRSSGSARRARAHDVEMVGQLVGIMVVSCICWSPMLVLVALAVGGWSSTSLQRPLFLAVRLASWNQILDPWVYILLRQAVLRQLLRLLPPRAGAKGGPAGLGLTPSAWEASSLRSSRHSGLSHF

[3] = molecular target: T3, Prostaglandin E2 receptor EP3 subtype (Homo sapiens, UniProt P43115); experiment: Displacement of [3H]-PGE2 from EP3 receptor membrane (unknown origin) measured after 2 hrs by Microscint-O scintillation counting analysis; assay type: cell membranes
T3 sequence (P43115 whole entry): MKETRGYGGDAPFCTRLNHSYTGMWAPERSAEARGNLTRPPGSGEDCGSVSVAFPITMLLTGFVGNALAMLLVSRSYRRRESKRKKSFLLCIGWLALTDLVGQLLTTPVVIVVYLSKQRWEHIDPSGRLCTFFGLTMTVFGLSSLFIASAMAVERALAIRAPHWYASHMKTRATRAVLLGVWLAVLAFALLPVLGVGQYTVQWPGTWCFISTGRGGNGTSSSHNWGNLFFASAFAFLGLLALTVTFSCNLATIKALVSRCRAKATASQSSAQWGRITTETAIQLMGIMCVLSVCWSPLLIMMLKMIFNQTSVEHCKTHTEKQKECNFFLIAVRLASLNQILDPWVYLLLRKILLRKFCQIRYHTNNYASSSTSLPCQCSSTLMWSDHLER

[4] = molecular target: Prostaglandin E2 receptor EP4 subtype (Homo sapiens, UniProt P35408); experiment: Antagonist activity at human EP4 receptor overexpressed in HEK293 cells assessed as inhibition of PGE2-induced cAMP formation preincubated for 15 mins followed by PGE addition and measured after 30 mins by Eu-cAMP tracer based assay; assay type: functional, cell-based
[5] = tested on: CT26; experiment: Antitumor activity against mouse CT26 cells allografted in BALB/c mouse assessed as tumor growth inhibition at 300 mg/kg, po qd administered for 21 days starting from day 8 post tumor implantation measured once for every 2 or 3 days relative to control; assay type: functional; details: CT26, 504 h, time 21 day, read-out: TGI
Summary of the method: (§1)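 CT-26 tumors in BALB/c mice (n = 6/group) dosed orally once daily from day 8 after implantation until day 21, in vehicle 0.5% carboxymethylcellulose sodium. Groups: vehicle, capecitabine 300 mg/kg alone, or capecitabine 300 mg/kg plus EP4 antagonist at 75 or 150 mg/kg. Tumor volume, TGI versus vehicle, body weight and tumor weight were recorded, with Dunnett's test.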

[6] = tested on: CT26; experiment: Antitumor activity against mouse CT26 cells allografted in BALB/c mouse assessed as mean tumor volume at 300 mg/kg, po qd administered for 21 days starting from day 8 post tumor implantation measured once for every 2 or 3 days (reference value: 2036.95 +/- 333.12 mm3); assay type: functional; details: time 21 day; summary of the method: as §1
[7] = Toxicity in BALB/c mouse allografted with CT26 cells assessed as effect on body weight at 300 mg/kg, po administered daily for 21 days and measured every 2 to 3 days; assay type: organism-based; details: in vivo, 504 h, time 21 day; summary of the method: as §1
[8] = Plasma protein binding in human assessed as parent compound remaining at 1 uM incubated for 6 hrs by LC-MS/MS analysis; assay type: ADME, cell-free
[9] = Volume of distribution at steady state in Sprague-Dawley rat at 1 mg/kg, iv; assay type: ADME, organism-based; details: in vivo, read-out: Vdss
[10] = Microsomal stability in mouse liver microsomes assessed as half life at 1 uM measured for 60 mins by LC-MS/MS analysis; assay type: ADME, Microsome
[11] = Clearance in Sprague-Dawley rat at 1 mg/kg, iv; assay type: ADME, organism-based; details: in vivo
[12] = Toxicity in BALB/c mouse allografted with CT26 cells assessed as reduction in body weight at 75 to 150 mg/kg, po administered daily for 21 days and measured every 2 to 3 days in presence of 300 mg/kg capecitabine; assay type: organism-based; details: in vivo, 504 h, dose 75-150 mg/kg, time 21 day; summary of the method: as §1
[13] = Plasma protein binding in mouse at 1 uM incubated for 6 hrs by LC-MS/MS analysis; assay type: ADME, cell-free
[14] = molecular target: T1, Prostaglandin E2 receptor EP2 subtype; experiment: Antagonist activity at EP2 receptor (unknown origin)
[15] = Cmax in Sprague-Dawley rat at 1 mg/kg, iv; assay type: ADME, organism-based; set-up: dose 1 mg/kg, route iv; details: in vivo
[16] = Microsomal stability in human liver microsomes assessed as half life at 1 uM measured for 60 mins by LC-MS/MS analysis; assay type: ADME, Microsome
[17] = Half life in Sprague-Dawley rat at 10 mg/kg, po; assay type: ADME, organism-based; details: in vivo
[18] = molecular target: Voltage-gated inwardly rectifying potassium channel KCNH2 (Homo sapiens, UniProt Q12809); experiment: Inhibition of hERG; assay type: toxicity
[19] = Tmax at Sprague-Dawley rat at 10 mg/kg, po; assay type: ADME, organism-based; details: in vivo
[20] = Plasma protein binding in mouse assessed as parent compound remaining at 1 uM incubated for 6 hrs by LC-MS/MS analysis; assay type: ADME, cell-free
[21] = AUC (0 to t) in Sprague-Dawley rat at 10 mg/kg, po; assay type: ADME, organism-based; set-up: dose 10 mg/kg, route po; details: in vivo
[22] = molecular target: T2, Prostaglandin E2 receptor EP1 subtype; experiment: Antagonist activity at EP1 receptor (unknown origin)
[23] = AUC (0 to infinity) in Sprague-Dawley rat at 10 mg/kg, po; assay type: ADME, organism-based; set-up: dose 10 mg/kg, route po; details: in vivo
[24] = Cmax in Sprague-Dawley rat at 10 mg/kg, po; assay type: ADME, organism-based; set-up: dose 10 mg/kg, route po; details: in vivo
[25] = Microsomal stability in rat liver microsomes assessed as half life at 1 uM measured for 60 mins by LC-MS/MS analysis; assay type: ADME, Microsome
[26] = molecular target: T3, Prostaglandin E2 receptor EP3 subtype; experiment: Antagonist activity at EP3 receptor (unknown origin)
[27] = Plasma protein binding in human at 1 uM incubated for 6 hrs by LC-MS/MS analysis; assay type: ADME, cell-free
[28] = Toxicity in BALB/c mouse allografted with CT26 cells assessed as body weight loss at 75 to 150 mg/kg, po qd administered for 11 days and measured every 2 to 3 days; assay type: organism-based; details: in vivo, 264 h, dose 75-150 mg/kg, time 11 day
Summary of the method: (§2)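 CT-26 tumors in BALB/c mice grown to 100–200 mm3, then animals randomized (n = 6/group). Dosing was oral, once daily for 11 days, in vehicle 0.5% carboxymethylcellulose sodium in PBS. Groups: vehicle, 75 or 150 mg/kg, or E7046 150 mg/kg. Tumor volume, TGI versus vehicle, body weight and day-11 tumor weight were recorded, with Dunnett's test versus vehicle.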

[29] = AUC (0 to t) in Sprague-Dawley rat at 1 mg/kg, iv; assay type: ADME, organism-based; set-up: dose 1 mg/kg, route iv; details: in vivo
[30] = Plasma protein binding in rat at 1 uM incubated for 6 hrs by LC-MS/MS analysis; assay type: ADME, cell-free
[31] = Plasma protein binding in rat assessed as parent compound remaining at 1 uM incubated for 6 hrs by LC-MS/MS analysis; assay type: ADME, cell-free
[32] = Half life in Sprague-Dawley rat at 1 mg/kg, iv; assay type: ADME, organism-based; details: in vivo
[33] = Oral bioavailability in Sprague-Dawley rat at 10 mg/kg; assay type: ADME, organism-based; details: in vivo
[34] = AUC (0 to infinity) in Sprague-Dawley rat at 1 mg/kg, iv; assay type: ADME, organism-based; set-up: dose 1 mg/kg, route iv; details: in vivo
[35] = tested on: CT26; experiment: Antitumor activity against mouse CT26 cells allografted in BALB/c mouse assessed as mean tumor volume at 150 mg/kg, po qd administered every day for 11 days measured for every 2 or 3 days (reference value: 2145.58 +/- 152.9 mm3); assay type: functional; details: time 11 day; summary of the method: as §2
[36] = tested on: CT26; experiment: Antitumor activity against mouse CT26 cells allografted in BALB/c mouse assessed as tumor growth inhibition at 150 mg/kg, po qd administered every day for 11 days measured for every 2 or 3 days relative to control; assay type: functional; details: CT26, 264 h, time 11 day, read-out: TGI; summary of the method: as §2

T1 sequence (P43116 whole entry): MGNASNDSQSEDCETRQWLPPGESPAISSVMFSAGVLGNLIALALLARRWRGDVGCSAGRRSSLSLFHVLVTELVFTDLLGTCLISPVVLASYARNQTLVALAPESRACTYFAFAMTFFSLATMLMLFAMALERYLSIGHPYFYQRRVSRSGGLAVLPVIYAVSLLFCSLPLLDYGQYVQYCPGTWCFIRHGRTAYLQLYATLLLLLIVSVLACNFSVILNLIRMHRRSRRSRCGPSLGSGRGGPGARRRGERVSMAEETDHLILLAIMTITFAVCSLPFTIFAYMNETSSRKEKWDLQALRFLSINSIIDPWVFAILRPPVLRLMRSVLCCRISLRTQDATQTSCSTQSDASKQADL
Prostaglandin E2 receptor EP4 subtype, sequence (P35408 whole entry): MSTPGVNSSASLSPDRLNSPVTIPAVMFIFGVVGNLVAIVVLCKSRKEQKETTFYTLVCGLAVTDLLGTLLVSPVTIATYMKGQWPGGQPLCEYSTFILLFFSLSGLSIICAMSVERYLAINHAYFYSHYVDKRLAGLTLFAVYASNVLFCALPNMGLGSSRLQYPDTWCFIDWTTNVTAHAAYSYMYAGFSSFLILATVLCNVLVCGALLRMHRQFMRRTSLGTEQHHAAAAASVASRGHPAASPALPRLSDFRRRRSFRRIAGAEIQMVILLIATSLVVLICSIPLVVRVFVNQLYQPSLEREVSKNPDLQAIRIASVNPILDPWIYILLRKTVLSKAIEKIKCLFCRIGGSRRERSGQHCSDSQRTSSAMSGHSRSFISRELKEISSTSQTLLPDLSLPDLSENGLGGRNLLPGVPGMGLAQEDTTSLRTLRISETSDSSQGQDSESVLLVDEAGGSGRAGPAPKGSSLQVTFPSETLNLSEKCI
Voltage-gated inwardly rectifying potassium channel KCNH2, sequence (Q12809 whole entry): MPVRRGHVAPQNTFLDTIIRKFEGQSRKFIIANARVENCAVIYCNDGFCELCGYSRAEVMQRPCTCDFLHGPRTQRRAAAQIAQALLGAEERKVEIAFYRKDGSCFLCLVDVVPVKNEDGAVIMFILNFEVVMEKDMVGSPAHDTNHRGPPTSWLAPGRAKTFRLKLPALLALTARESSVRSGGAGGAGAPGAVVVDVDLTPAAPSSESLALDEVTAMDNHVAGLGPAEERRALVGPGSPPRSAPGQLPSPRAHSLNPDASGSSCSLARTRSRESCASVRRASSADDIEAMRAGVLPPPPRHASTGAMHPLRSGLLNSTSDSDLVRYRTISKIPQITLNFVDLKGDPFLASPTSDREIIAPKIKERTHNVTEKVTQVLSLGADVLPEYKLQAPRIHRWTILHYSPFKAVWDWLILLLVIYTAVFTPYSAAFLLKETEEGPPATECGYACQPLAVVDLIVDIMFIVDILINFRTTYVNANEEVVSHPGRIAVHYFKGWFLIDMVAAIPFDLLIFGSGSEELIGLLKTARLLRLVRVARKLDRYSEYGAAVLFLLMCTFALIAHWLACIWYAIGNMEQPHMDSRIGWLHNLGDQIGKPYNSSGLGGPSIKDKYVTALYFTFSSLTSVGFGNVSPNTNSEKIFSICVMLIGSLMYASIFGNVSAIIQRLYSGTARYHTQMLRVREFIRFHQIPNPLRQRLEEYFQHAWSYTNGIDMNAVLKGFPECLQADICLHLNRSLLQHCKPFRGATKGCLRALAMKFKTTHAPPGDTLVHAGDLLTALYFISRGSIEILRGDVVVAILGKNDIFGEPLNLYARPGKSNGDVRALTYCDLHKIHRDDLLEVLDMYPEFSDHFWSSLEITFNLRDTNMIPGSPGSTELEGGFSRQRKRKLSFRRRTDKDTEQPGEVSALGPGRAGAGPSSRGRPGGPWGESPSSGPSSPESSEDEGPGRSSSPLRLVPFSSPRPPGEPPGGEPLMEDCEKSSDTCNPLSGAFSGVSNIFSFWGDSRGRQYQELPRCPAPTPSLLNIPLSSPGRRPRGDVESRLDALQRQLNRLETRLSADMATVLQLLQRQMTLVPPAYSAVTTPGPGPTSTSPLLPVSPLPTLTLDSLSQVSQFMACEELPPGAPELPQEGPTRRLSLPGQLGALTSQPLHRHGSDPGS

Compound: CCCCCOC(=O)Nc1nc(=O)n([C@@H]2O[C@H](C)[C@@H](O)[C@H]2O)cc1F [CAPECITABINE]
- inhibition in vivo at 300 mg/kg [5]: 67.9%
- Activity [6]: 707.13 mm3
- Activity [7]: Non-Toxic

Compound: COc1ccc(Br)cc1S(=O)(=O)NC(=O)/C=C/c1ccccc1Cc1ccc2ccccc2c1
- IC50 [26]: 0.033 µM

Compound: C[C@H](NC(=O)c1c(C(F)F)nn(C)c1Oc1cccc(C(F)(F)F)c1)c1ccc(C(=O)O)cc1 [PALUPIPRANT]
- Activity [35]: 1619.76 mm3
- inhibition in vivo at 150 mg/kg [36]: 25.9%

More lines, main results first:

- Ki [1]: > 8.8 µM
- Ki [2]: > 9.6 µM
- Ki [3]: > 6.4 µM
Compound: Cn1c(C(=O)NC2(c3ccc(C(=O)O)cc3)CC2)c(Nc2cccc(C(F)(F)F)c2)c2ccccc21

- IC50 [4]: > 10 µM
Compound: C[C@H](NC(=O)c1c(Nc2cccc(C(F)(F)F)c2)c2ccccc2n1C)c1ccc(C(N)=O)cc1

- residual activity [8]: 83.02%
- Vd [9]: 0.41 L/kg
- half-life at 1 µM [10]: 1.64 h
- clearance [11]: 0.297 L/h/kg
- Ki [1]: > 8.8 µM
- PPB [13]: 99.66%
- IC50 [14]: > 10 µM
- Cmax [15]: 4.63 µg/mL
- half-life at 1 µM [16]: 0.404 h
- half-life [17]: 2.7 h
- Tmax [19]: 0.5 h
- residual activity [20]: 70.47%
- AUC(0-t) [21]: 25.7 µg·h/mL
- IC50 [22]: > 10 µM
- AUC(0-inf) [23]: 25.7 µg·h/mL
- Cmax [24]: 8.24 µg/mL
- half-life at 1 µM [25]: 4.33 h
- IC50 [26]: > 10 µM
- PPB [27]: 99.68%
- AUC(0-t) [29]: 3.38 µg·h/mL
- PPB [30]: 99.73%
- residual activity [31]: 88.79%
- half-life [32]: 1.4 h
- bioavailability [33]: 76.1%
- Ki [2]: > 9.6 µM
- AUC(0-inf) [34]: 3.42 µg·h/mL
- Ki [3]: > 6.4 µM
Compound: C[C@H](NC(=O)c1c(Nc2cccc(C(F)(F)F)c2)c2ccccc2n1C)c1ccc(C(=O)O)cc1
- Activity [12]: Non-Toxic
- IC50 [18]: > 40 µM
- Activity [28]: Non-Toxic
